Results as given in ChEMBL document CHEMBL4513216, “Probing the Open Global Health Chemical Diversity Library for Multistage-Active Starting Points for Next-Generation Antimalarials” (ACS Infect Dis, 2020).

Assay: Toxicity liver stage against HepG2, at 10uM
Format: cell-based
Set-up: test concentration 10 uM, cell line HepG2-A16-CD81EGFP
Settings: human, HepG2-A16-CD81EGFP cells; read-out: INHIBITION
Summary of the method: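 Uninfected HepG2-A16-CD81EGFP cells, 3 × 10^3 per well, 1536-well, plated on prespotted compound at 10 μM final, parasite-free screening media added to match infected plates; puromycin 10 μM positive, DMSO 0.5% negative; run in parallel with 48 h PbLuc assay at 37 °C, 5% CO2; viability by CellTiter-Glo luminescence, normalized to controls.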
Work on `O=C1N(c2ccccc2)C[C@H]2CN(C3CCC3)CCN12` yielded a cytotoxicity at 10 µM of 6.09%.
Work on `CNC(=O)[C@@H]1[C@@H](c2ccccc2)CN2CCN(Cc3cccs3)C[C@H]12` yielded a cytotoxicity at 10 µM of 11%.
For `Cc1noc(C)c1S(=O)(=O)N1CCC(Oc2cccnn2)CC1`, the cytotoxicity at 10 µM was 0.0701%.
In the case of `COc1cccc(CC(=O)N2CCCSCC2CN2CCCC2)c1` (stereo unspecified), the cytotoxicity at 10 µM is reported as -1.42%.
`CC(C)NC(=O)N1CCC2(CC1)[C@@H]1CN(C(=O)N(C)C)C[C@@H]1C(=O)N2C` gave a cytotoxicity at 10 µM of 4.32%.
For `CN1C(=O)CCCC12CCCN(C(=O)c1cccc(C(F)(F)F)c1)C2` (stereo unspecified), the cytotoxicity at 10 µM was 4.65%.
`O=C(c1cccnc1)N1Cc2[nH]nc(COCCO)c2C1` showed a cytotoxicity at 10 µM of 13.3%.
For `CC(C)NC(=O)c1nc2c(s1)CCCN2c1ccccc1`, the cytotoxicity at 10 µM was 4.29%.
With `CC(C)N(C)Cc1ncn2c1CN(CC(=O)N(C)C)CCC2` the cytotoxicity at 10 µM was 7.28%.
`Cc1nn(-c2ccccc2)c(C)c1CN1CCNCC1` gave a cytotoxicity at 10 µM of 6.19%.
Compound `COc1c(C(=O)NCc2cnn(C)c2C)nnn1Cc1ccccc1` has a cytotoxicity at 10 µM of -11.3%.
For `CCC(=O)N1CCOC(c2cc(Nc3nncs3)cc(C)n2)C1` (stereo unspecified), the cytotoxicity at 10 µM was 5.67%.
With `CN(C)c1ncc(-c2ccncc2)c(CCNC(=O)C2CC2)n1` the cytotoxicity at 10 µM was 0.05%.
`Cc1cc2c(=O)n3c(nc2s1)CCN(C(=O)c1scnc1C)CC3` gave a cytotoxicity at 10 µM of -0.774%.
`CNC(=O)CCc1cc(C)nc(C2CCCN2)c1` (stereo unspecified) gave a cytotoxicity at 10 µM of -8.49%.
`CN(C)C(=O)C1CN(Cc2c[nH]cn2)CCN(C2CCOCC2)C1` (stereo unspecified) gave a cytotoxicity at 10 µM of -5.97%.
In the case of `O=C(c1ccc[nH]1)N1CCOCC12CCCC2`, the cytotoxicity at 10 µM is reported as 12.3%.
Work on `Cc1ccc2c(c1C)OCC2NCc1ccc(C#N)cc1` (stereo unspecified) yielded a cytotoxicity at 10 µM of 25.8%.
Compound `c1ccc(-c2nccc(N3CCc4c(ncn4C4CC4)C3)n2)cc1` has a cytotoxicity at 10 µM of 7.22%.
`Cc1cc(NC(=O)N2CCN(c3cccs3)CC2)ccc1C(N)=O` showed a cytotoxicity at 10 µM of -7.79%.
`Cc1nc2cc(=O)[nH]n2c(C)c1CNC(=O)c1cnn(C(C)(C)C)c1` showed a cytotoxicity at 10 µM of -4.01%.
`Cc1ccc(C2CCCN2S(=O)(=O)N(C)Cc2nccn2C)o1` (stereo unspecified) gave a cytotoxicity at 10 µM of -0.787%.
In the case of `CCc1nc(NS(=O)(=O)c2cc(C)cc(F)c2)no1`, the cytotoxicity at 10 µM is reported as 2.31%.
`CCC(C)(CCO)NC(=O)c1ccon1` (stereo unspecified) showed a cytotoxicity at 10 µM of 4.13%.
With `CCn1c(C)nnc1CN(C)C1CCN(CCc2cccs2)C1` (stereo unspecified) the cytotoxicity at 10 µM was -7.12%.
For `CCN(CC)C(=O)c1cc(Br)cc(S(=O)(=O)N2CCOCC2)c1F`, the cytotoxicity at 10 µM was -2.43%.
For `Cc1noc(COCC(=O)N2CCCCC2c2nccs2)n1` (stereo unspecified), the cytotoxicity at 10 µM was 6.9%.
Work on `CC(C)OCCCNC(=O)Nc1cccc2ncccc12` yielded a cytotoxicity at 10 µM of 2.96%.
With `CN(C)c1nc(N)nc(CSCCC(=O)Nc2ccc(F)cc2)n1` the cytotoxicity at 10 µM was -1.33%.
`Cc1nc(CNC(=O)NC(C)c2ccc3c(c2)OCCO3)cs1` (stereo unspecified) gave a cytotoxicity at 10 µM of -2.61%.
With `CCN1CCN(c2ccc(C(=O)NC(C)C(=O)N(C)C)cc2)CC1` (stereo unspecified) the cytotoxicity at 10 µM was -4.98%.
For `COc1ccc(Cl)cc1-c1cc(NC(=O)C2CNC(=O)N2)[nH]n1` (stereo unspecified), the cytotoxicity at 10 µM was -1.12%.
With `CC1CCN(C(=O)C2CCN(c3ccc(Cl)cc3C#N)CC2)CC1` the cytotoxicity at 10 µM was 11.8%.
In the case of `C1CC(CN2CCOCC3(CCN(C4CCOCC4)C3)C2)CCO1` (stereo unspecified), the cytotoxicity at 10 µM is reported as -3.37%.
In the case of `Cc1cc(N2CCC(c3nccn3Cc3cscn3)CC2)ccn1`, the cytotoxicity at 10 µM is reported as -4.72%.
For `O=C1CCc2cc(S(=O)(=O)NCc3cc4n(n3)CCNC4)ccc2N1`, the cytotoxicity at 10 µM was 3.28%.
For `Cc1nn(CCC(=O)N2CCCC(OCc3cccnc3)C2)c(C)c1C` (stereo unspecified), the cytotoxicity at 10 µM was -5.47%.
Compound `Cc1c(Cl)cccc1NC(=O)N1CCC2(CC1)NC(=O)CC2C(=O)O` (stereo unspecified) has a cytotoxicity at 10 µM of -1%.
For `Cc1ccc(N2CC[C@@H](NC(=O)c3cnccn3)[C@H](O)C2)nn1`, the cytotoxicity at 10 µM was -6.79%.
Compound `Cc1cc(NC2CCN(Cc3ccccn3)CC2)n2nc(C)c(C)c2n1` has a cytotoxicity at 10 µM of 0.951%.
For `CNC(=O)[C@@H]1C[C@H](n2cc(-c3ccc(CN4CC=CC4)cc3)nn2)CN1`, the cytotoxicity at 10 µM was 3.46%.
Compound `CC(C)(CN1CCCC1)CN1CCC(Cn2cc(C3CC3)nn2)CC1` has a cytotoxicity at 10 µM of -12.2%.
`COc1cccn(CC(=O)N2CCCC3(CCOCC3)C2)c1=O` gave a cytotoxicity at 10 µM of 8.78%.
Compound `CS(=O)(=O)NCCC(=O)NCc1cccnc1-n1cnc2ccccc21` has a cytotoxicity at 10 µM of -0.0143%.
With `CC(C)c1cc(C(=O)N2CCC3(CC2)c2ccccc2[C@@H](N)[C@@H]3O)cs1` the cytotoxicity at 10 µM was -7.34%.
`O=C(O)c1cccnc1CN1CCCCC1CCc1cccc(O)c1` (stereo unspecified) showed a cytotoxicity at 10 µM of -1.84%.
In the case of `CCCc1nnc(N2CCN(Cc3ccccc3OC)CC2)o1`, the cytotoxicity at 10 µM is reported as -12%.
For `O=C(NCCn1cccc1)C1CCC(=O)N(C2CCCC2)C1` (stereo unspecified), the cytotoxicity at 10 µM was 0.622%.
Compound `COc1cccc(C(=O)N2CCN(C(=O)CCCn3ccnc3)CC2)c1` has a cytotoxicity at 10 µM of 3.82%.
With `CCCSCC(=O)N1CCC2(CC1)CC(c1ccccc1)CN(C)C2` (stereo unspecified) the cytotoxicity at 10 µM was -7.29%.
With `CN(C)c1ncccc1CNC(=O)NCc1cccs1` the cytotoxicity at 10 µM was -4.87%.
With `CCCOc1ncccc1CNc1nnc(C)c(C)c1C#N` the cytotoxicity at 10 µM was -14.3%.
Compound `Cc1nnc(CN(C)C2CCN(Cc3nnc(C4CCC4)o3)C2)n1C` (stereo unspecified) has a cytotoxicity at 10 µM of -8.15%.
Compound `O=C(CCc1ccsc1)N1CCCC(n2cncn2)C1` (stereo unspecified) has a cytotoxicity at 10 µM of -9.47%.
In the case of `COCc1ccccc1C(=O)N1CCCC(c2cc(C)[nH]n2)C1` (stereo unspecified), the cytotoxicity at 10 µM is reported as -23.2%.
With `Cc1nc(C)n(C2CCCN(C(=O)c3csc(CC(C)C)n3)C2)n1` (stereo unspecified) the cytotoxicity at 10 µM was -17.3%.
For `CCCc1noc(CN2CCCC2c2noc(C3CC3)n2)n1` (stereo unspecified), the cytotoxicity at 10 µM was -13%.
Work on `COc1c(CNC2CCc3cc(F)ccc32)c(C(C)C)nn1C` (stereo unspecified) yielded a cytotoxicity at 10 µM of 1.16%.
For `CCOc1ncccc1NC(=O)NC1CCN(C(=O)C2CC2)CC1`, the cytotoxicity at 10 µM was -13.6%.
Compound `O=C(NCc1nnc2n1CCCCC2)N1CCc2ccccc2C1` has a cytotoxicity at 10 µM of 4.66%.
For `CC(NC(=O)NCCCOc1ccccc1F)c1nncn1C` (stereo unspecified), the cytotoxicity at 10 µM was -8.77%.
Compound `CC(=O)Nc1nc(C(=O)N2CCC(Nc3cccnn3)CC2)cs1` has a cytotoxicity at 10 µM of -4.67%.
With `c1ccc(-c2nc(CN3CCn4c(nnc4C4CC4)C3)cs2)cc1` the cytotoxicity at 10 µM was -3.92%.
`Cc1cccc(-c2noc(CN3CCC(N4CCNC4=O)CC3)n2)c1` gave a cytotoxicity at 10 µM of 5.34%.
Compound `CCN(Cc1ccc2c(c1)OCO2)Cc1nc(C)no1` has a cytotoxicity at 10 µM of -6.49%.
`CCN(Cc1cccc2c1OCO2)C(=O)C(C)c1cccnc1` (stereo unspecified) gave a cytotoxicity at 10 µM of -4.84%.
`Cc1ncc(CN(C)CC2CCCN2c2cccnn2)s1` (stereo unspecified) gave a cytotoxicity at 10 µM of 4.19%.
`COCCN1C(=O)CCC12CCC(NCc1cccc(C)n1)CC2` (stereo unspecified) showed a cytotoxicity at 10 µM of 9.4%.
`O=C(O)c1cc2c(nc1-c1ccsc1)CCN(C(=O)C1CC1)CC2` gave a cytotoxicity at 10 µM of 14.4%.
For `CCO[C@@H]1CC[C@H]2[C@H]1OCCN2CCOCc1ccccc1`, the cytotoxicity at 10 µM was -111%.
`C1CC(CN2CCO[C@H]3[C@H](OCC4CC4)CC[C@@H]32)CCO1` showed a cytotoxicity at 10 µM of -13.3%.
`COc1cccc(CN2CCC3(CC2)CCN(c2ncc(F)cn2)C3)c1` gave a cytotoxicity at 10 µM of 1.42%.
In the case of `O=S1(=O)NCC2(CCNCC2)COc2ccccc21`, the cytotoxicity at 10 µM is reported as -2.75%.
Work on `Cc1cnc(N2C[C@@H]3[C@@H](C2)OCC(=O)N3CC(C)C)nc1` yielded a cytotoxicity at 10 µM of -0.173%.
With `CCC(=O)N1CCC2(CCC(N3CCCC3)c3ccccc32)CC1` (stereo unspecified) the cytotoxicity at 10 µM was -6.23%.
Compound `O=C(c1ccc2ccc(N3CCN(CC4CC4)CC3)n2c1)N1CCCO1` has a cytotoxicity at 10 µM of 9.81%.
In the case of `CCc1cnc(N2C[C@H](OCc3csc(C)n3)[C@H]3COC[C@H]32)nc1`, the cytotoxicity at 10 µM is reported as -2.51%.
With `Cc1ccc(CN2C[C@@H]3CN(c4ncccn4)C[C@@H]3C2)cc1` the cytotoxicity at 10 µM was -2.02%.
Work on `Cc1noc(C)c1CN1CCC2(CC1)C(c1cnn(C)c1)CC(=O)N2C` (stereo unspecified) yielded a cytotoxicity at 10 µM of -106%.
In the case of `CCN1CCn2c(C)cnc2C12CCN(C(=O)NCC(C)C)CC2`, the cytotoxicity at 10 µM is reported as -1.07%.
`NCc1cc(-c2ccccc2)n2nccc2n1` gave a cytotoxicity at 10 µM of -14.7%.
